Data: ChEMBL document CHEMBL1123041, “Synthesis of new bis(aminoethanethiol) (BAT) derivatives: possible ligands for 99mTc brain imaging agents” (J Med Chem, 1985)

How the values were obtained:
Rattus norvegicus [1] = test: Biodistribution in Sprague-Dawley rat small intestine 2 minutes after intravenous administration, [99mTc]/[125I] IAP ratio); type: ADME, organism-based; settings: in vivo
Procedure, shortened: (§1)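 99mTc complex and [125I]iodoantipyrine were co-injected iv into rats. Rats were killed by cardiectomy at 2 or 15 min, and organs were excised, weighed and gamma-counted in two channels with spillover correction. The ratio is 99mTc percent dose divided by 125I percent dose in the same organ, averaged over three rats. Radiochemical purity of the complexes was >95% by reversed-phase HPLC.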

Rattus norvegicus [2] = test: Biodistribution in Sprague-Dawley rat small intestine 15 minutes after intravenous administration, [99mTc]/[125I] IAP ratio); type: ADME, organism-based; settings: in vivo, 0.25 h; procedure, shortened: as §1
Rattus norvegicus [3] = test: Biodistribution in Sprague-Dawley rat brain 15 minutes after intravenous administration, [99mTc]/[125I] IAP ratio); type: ADME, organism-based; settings: in vivo, 0.25 h; procedure, shortened: as §1
Rattus norvegicus [4] = test: Biodistribution in Sprague-Dawley rat brain 2 minutes after intravenous administration.; type: ADME, organism-based; settings: in vivo
Procedure, shortened: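 Rats received the 99mTc complex iv together with [125I]iodoantipyrine as internal reference and were killed by cardiectomy. Brain was excised, weighed and gamma-counted. Percent dose/organ was obtained by comparing tissue activity with diluted aliquots of the injected dose, averaged over three rats. Radiochemical purity of the complexes was >95% by HPLC.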

Rattus norvegicus [5] = test: Biodistribution in Sprague-Dawley rat skin 15 minutes after intravenous administration, [99mTc]/[125I] IAP ratio); type: ADME, organism-based, Zone of skin; settings: in vivo, 0.25 h; procedure, shortened: as §1
Rattus norvegicus [6] = test: Biodistribution in Sprague-Dawley rat blood 2 minutes after intravenous administration, [99mTc]/[125I] IAP ratio); type: ADME, organism-based; settings: in vivo; procedure, shortened: as §1
Rattus norvegicus [7] = test: Biodistribution in Sprague-Dawley rat liver 2 minutes after intravenous administration, [99mTc]/[125I] IAP ratio); type: ADME, organism-based; settings: in vivo; procedure, shortened: as §1
Rattus norvegicus [8] = test: Biodistribution in Sprague-Dawley rat blood 15 minutes after intravenous administration, [99mTc]/[125I] IAP ratio); type: ADME, organism-based; settings: in vivo, 0.25 h; procedure, shortened: as §1
Rattus norvegicus [9] = test: Biodistribution in Sprague-Dawley rat lungs(2) 15 minutes after intravenous administration, [99mTc]/[125I] IAP ratio); type: ADME, organism-based, Lung; settings: in vivo, 0.25 h; procedure, shortened: as §1
Rattus norvegicus [10] = test: Biodistribution in Sprague-Dawley rat muscle 2 minutes after intravenous administration, [99mTc]/[125I] IAP ratio); type: ADME, organism-based, Muscle tissue; settings: in vivo; procedure, shortened: as §1
Rattus norvegicus [11] = test: Biodistribution in Sprague-Dawley rat stomach 2 minutes after intravenous administration, [99mTc]/[125I] IAP ratio); type: ADME, organism-based; settings: in vivo; procedure, shortened: as §1
Rattus norvegicus [12] = test: Biodistribution in Sprague-Dawley rat kidneys(2) 15 minutes after intravenous administration, [99mTc]/[125I] IAP ratio); type: ADME, organism-based, Kidney; settings: in vivo, 0.25 h; procedure, shortened: as §1
Rattus norvegicus [13] = test: Biodistribution in Sprague-Dawley rat skin 2 minutes after intravenous administration, [99mTc]/[125I] IAP ratio); type: ADME, organism-based, Zone of skin; settings: in vivo; procedure, shortened: as §1
Rattus norvegicus [14] = test: Biodistribution in Sprague-Dawley rat thyroid 2 minutes after intravenous administration, [99mTc]/[125I] IAP ratio); type: ADME, organism-based, Thyroid gland; settings: in vivo; procedure, shortened: as §1
Rattus norvegicus [15] = test: Biodistribution in Sprague-Dawley rat heart 2 minutes after intravenous administration, [99mTc]/[125I] IAP ratio); type: ADME, organism-based; settings: in vivo; procedure, shortened: as §1
Rattus norvegicus [16] = test: Biodistribution in Sprague-Dawley rat muscle 15 minutes after intravenous administration, [99mTc]/[125I] IAP ratio); type: ADME, organism-based, Muscle tissue; settings: in vivo, 0.25 h; procedure, shortened: as §1
Homo sapiens = species on record: Homo sapiens; test: The human serum protein binding activity was determined; type: functional
Procedure, shortened: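 Equilibrium dialysis: 0.4 mL pooled human serum against 0.4 mL 0.15 M phosphate buffer pH 7.4 containing 99mTc complex (~0.025 μCi), rotated 18 h at 37 °C. Both sides weighed and counted; percent free = buffer/serum radioactivity concentration ratio × 100. Membrane counted afterwards to check membrane binding.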

Rattus norvegicus [17] = test: Biodistribution in Sprague-Dawley rat lungs(2) 2 minutes after intravenous administration, [99mTc]/[125I] IAP ratio); type: ADME, organism-based, Lung; settings: in vivo; procedure, shortened: as §1
Rattus norvegicus [18] = test: Biodistribution in Sprague-Dawley rat stomach 15 minutes after intravenous administration, [99mTc]/[125I] IAP ratio); type: ADME, organism-based; settings: in vivo, 0.25 h; procedure, shortened: as §1
[19] = Partition coefficient was determined at pH 7.0.; type: ADME; settings: octanol/water
Procedure, shortened: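 99mTc-labelled BAT complex shaken with 3 g each of 1-octanol and 0.1 M phosphate buffer (pH 7.0), vortexed 3 min at room temperature, centrifuged 5 min. Two 0.5 g samples per layer counted in a well counter; PC = cpm/g octanol over cpm/g buffer. Octanol layer repartitioned until values were consistent; usually repeated three times.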

Rattus norvegicus [20] = test: Biodistribution in Sprague-Dawley rat thyroid 15 minutes after intravenous administration, [99mTc]/[125I] IAP ratio); type: ADME, organism-based, Thyroid gland; settings: in vivo, 0.25 h; procedure, shortened: as §1
Rattus norvegicus [21] = test: Biodistribution in Sprague-Dawley rat liver 15 minutes after intravenous administration, [99mTc]/[125I] IAP ratio); type: ADME, organism-based; settings: in vivo, 0.25 h; procedure, shortened: as §1
Rattus norvegicus [22] = test: Biodistribution in Sprague-Dawley rat spleen 2 minutes after intravenous administration, [99mTc]/[125I] IAP ratio); type: ADME, organism-based; settings: in vivo; procedure, shortened: as §1
Rattus norvegicus [23] = test: Biodistribution in Sprague-Dawley rat kidneys(2) 2 minutes after intravenous administration, [99mTc]/[125I] IAP ratio); type: ADME, organism-based, Kidney; settings: in vivo; procedure, shortened: as §1
Rattus norvegicus [24] = test: Biodistribution in Sprague-Dawley rat spleen 15 minutes after intravenous administration, [99mTc]/[125I] IAP ratio); type: ADME, organism-based; settings: in vivo, 0.25 h; procedure, shortened: as §1
Rattus norvegicus [25] = test: Biodistribution in Sprague-Dawley rat heart 15 minutes after intravenous administration, [99mTc]/[125I] IAP ratio); type: ADME, organism-based; settings: in vivo, 0.25 h; procedure, shortened: as §1
Rattus norvegicus [26] = test: Biodistribution in Sprague-Dawley rat brain 2 minutes after intravenous administration, [99mTc]/[125I] IAP ratio); type: ADME, organism-based; settings: in vivo; procedure, shortened: as §1

SMILES | Dose (Rattus norvegicus [1]) | Dose (Rattus norvegicus [2]) | Dose (Rattus norvegicus [3]) | Dose (Rattus norvegicus [5]) | Dose (Rattus norvegicus [6]) | Dose (Rattus norvegicus [7]) | Dose (Rattus norvegicus [8]) | Dose (Rattus norvegicus [9]) | Dose (Rattus norvegicus [10]) | Dose (Rattus norvegicus [11]) | Dose (Rattus norvegicus [12]) | Dose (Rattus norvegicus [13]) | Dose (Rattus norvegicus [14]) | Dose (Rattus norvegicus [15]) | Dose (Rattus norvegicus [16]) | Free (Homo sapiens) | Dose (Rattus norvegicus [17]) | Dose (Rattus norvegicus [18]) | Partition coefficient [19] | Dose (Rattus norvegicus [20]) | also measured
CC(C)(S)CNCC(NCC(C)(C)S)c1ccccc1O (configuration not stated) | 6.24% | 18.2% | 0.229% | 8.17% | 14.5% | 29% | 4.77% | 1.52% | 8.66% | 1.61% | 1.73% | 7.45% | 0.189% | 3.31% | 12.4% | 14.7% | 4.94% | 5.46% | 248 | 0.057% | Dose (Rattus norvegicus [4]): 0.408%; Dose (Rattus norvegicus [21]): 25.4%; Dose (Rattus norvegicus [22]): 0.407%; Dose (Rattus norvegicus [23]): 4.75%; Dose (Rattus norvegicus [24]): 0.323%; Dose (Rattus norvegicus [25]): 0.441%
COc1ccccc1C(CNCC(C)(C)S)NCC(C)(C)S (configuration not stated) | 4.47% | 12.5% | 0.297% | 11.8% | 7.81% | 11.9% | 2.56% | 0.877% | 7.09% | 1.07% | 1.1% | 5.21% | 0.292% | 4.46% | 15.1% | 23.4% | 5.49% | 3.16% | 260 | 0.063% | Dose (Rattus norvegicus [26]): 2.3%; Dose (Rattus norvegicus [21]): 17.4%; Dose (Rattus norvegicus [22]): 0.149%; Dose (Rattus norvegicus [23]): 3.23%; Dose (Rattus norvegicus [24]): 0.197%; Dose (Rattus norvegicus [25]): 0.395%
